Measured values published in ChEMBL document CHEMBL1124504, “Azido glycols: potent, low molecular weight renin inhibitors containing an unusual post scissile site residue” (J Med Chem, 1989).
Converted amounts (≈) assume the structure as drawn.

Experiments:
[1] = target: T1, Renin (Homo sapiens, UniProt P00797); assay: Inhibitory activity against human plasma renin at pH 7.4; type: cell-free
T1 sequence (P00797 whole entry): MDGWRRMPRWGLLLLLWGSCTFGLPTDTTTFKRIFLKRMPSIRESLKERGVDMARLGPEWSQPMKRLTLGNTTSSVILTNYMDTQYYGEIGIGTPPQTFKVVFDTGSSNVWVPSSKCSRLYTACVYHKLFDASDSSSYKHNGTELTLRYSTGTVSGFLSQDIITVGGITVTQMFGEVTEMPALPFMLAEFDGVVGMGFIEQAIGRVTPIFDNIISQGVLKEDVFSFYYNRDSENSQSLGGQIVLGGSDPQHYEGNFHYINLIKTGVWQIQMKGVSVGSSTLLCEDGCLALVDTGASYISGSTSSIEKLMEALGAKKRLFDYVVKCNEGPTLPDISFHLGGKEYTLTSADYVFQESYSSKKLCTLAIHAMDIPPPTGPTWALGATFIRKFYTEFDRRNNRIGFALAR

[2] = target: T1, Renin; assay: Inhibitory activity against purified human renal renin at pH 6.0
[3] = Solubility in pH 6.5 buffer; type: physicochemical
Procedure, shortened: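 About 10 mg shaken in 1 mL 0.01 M phosphate buffer, pH 6.5, for 24 h at 37 °C. Suspension filtered through glass wool, diluted in mobile phase, and quantified by HPLC with detection at 214 nm; reported as mg/mL.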

[4] = target: T1, Renin; assay: Inhibitory activity against purified human renal renin at pH 6.0
[5] = organism: Rattus norvegicus; assay: In vitro intestinal permeability in rats; type: ADME
Procedure, shortened: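 Rat jejunum removed after cervical dislocation, washed with balanced electrolyte solution at 4 °C. Central 30 cm mounted for recirculating luminal perfusion (30 mL) at 37 °C under 95% O2-5% CO2. Inhibitor added mucosally at 100 μM with 3H-PEG-900 baseline marker. Mucosal and serosal samples taken every 15 min for 150 min. Inhibitor measured by HPLC-UV and PEG by scintillation. P = J/ΔC from steady-state (45-120 min) regression, cm/h; mean ± SE, n = 2.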

[6] = tested on: Rattus norvegicus; assay: Plasma levels in the portal blood vessel of rat after 10 min of administration of 10 mg/kg intraduodenally; type: functional, organism-based; design: dose 10 mg/kg
Procedure, shortened: (§1)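 Male Sprague-Dawley rats, fasted overnight, ≥150 g, under inactin (80 mg/kg ip), pylorus ligated. Carotid and portal vein catheterized. 10 mg/kg injected into the duodenum; paired blood drawn at 10 min. Plasma acetonitrile-precipitated, serially diluted, dried.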

[7] = tested on: Rattus norvegicus; assay: Plasma levels in the systemic blood vessel of rat after 10 min of administration of 10 mg/kg intraduodenally; type: functional, organism-based; design: dose 10 mg/kg; procedure, shortened: as §1

Row | SMILES | IC50 [1] | IC50 [2] | solubility [3] | IC50 [4] | other results
1 | CC(C)C(=O)N[C@@H](Cc1ccccc1)C(=O)N[C@@H](Cc1c[nH]cn1)C(=O)N[C@H](CC1CCCCC1)[C@H](O)[C@H](O)CN=[N+]=[N-] | 3.3 nM | 0.55 nM | 13 µg/mL (≈ 21.8 µM) | – | –
2 | CC(C)(C)OC(=O)N[C@@H](Cc1ccccc1)C(=O)N[C@@H](Cc1c[nH]cn1)C(=O)N[C@H](CC1CCCCC1)[C@H](O)[C@H](O)CN=[N+]=[N-] | 9 nM | 0.4 nM | – | 0.4 nM | –
3 | [N-]=[N+]=NC[C@@H](O)[C@@H](O)[C@@H](CC1CCCCC1)NC(=O)[C@H](Cc1c[nH]cn1)NC(=O)[C@H](Cc1ccccc1)NC(=O)C1CCOCC1 | 7.6 nM | 0.7 nM | 23 µg/mL (≈ 36 µM) | – | –
4 | CC(C)(C)OC(=O)N[C@@H](Cc1ccccc1)C(=O)N[C@@H](Cc1c[nH]cn1)C(=O)N[C@H](CC1CCCCC1)[C@H](O)[C@@H](O)CN=[N+]=[N-] | – | – | – | 26 nM | –
5 | CC(C)(C)OC(=O)N[C@@H](Cc1ccccc1)C(=O)N[C@@H](Cc1c[nH]cn1)C(=O)N[C@H](CC1CCCCC1)[C@H](O)C(=O)CN=[N+]=[N-] | – | – | – | 5.4 nM | –
6 | [N-]=[N+]=NC[C@@H](O)[C@@H](O)[C@@H](CC1CCCCC1)NC(=O)[C@H](Cc1cnc[nH]1)NC(=O)[C@H](Cc1ccccc1)NC(=O)N1CCOCC1 | 2.4 nM | 0.67 nM | 2600 µg/mL (≈ 4060 µM) | – | –
7 | CC(C)(C)OC(=O)N[C@@H](Cc1ccccc1)C(=O)N[C@@H](Cc1cnc[nH]1)C(=O)N[C@H](CC1CCCCC1)[C@H](O)C(O)(CO)CN=[N+]=[N-] (stereo partly drawn) | – | – | – | 4.8 nM | –
8 | Cn1c(=O)c2[nH]cnc2n(C)c1=O.O [THEOPHYLLINE] | – | – | – | – | Permeability [5]: 22.35 cm (10e3*hr)-1
9 | CC(C)(C)OC(=O)N[C@@H](Cc1ccccc1)C(=O)N[C@@H](Cc1c[nH]cn1)C(=O)N[C@H](CC1CCCCC1)[C@H](O)CCN=[N+]=[N-] | – | – | – | 20 nM | –
10 | CC(C)(C)OC(=O)N[C@@H](Cc1ccccc1)C(=O)N[C@@H](Cc1cnc[nH]1)C(=O)N[C@H](CC1CCCCC1)[C@H](O)[C@@H](CO)CN=[N+]=[N-] | – | – | – | 370 nM | –
11 | COc1ccc(C[C@H](NC(=O)C(C)C)C(=O)N[C@@H](Cc2c[nH]cn2)C(=O)N[C@H](CC2CCCCC2)[C@H](O)[C@H](O)CN=[N+]=[N-])cc1 | – | – | – | – | Plasma level [6]: 53 ng/mL; Plasma level [7]: 12 ng/mL
12 | C=C(CN=[N+]=[N-])[C@@H](O)[C@@H](CC1CCCCC1)NC(=O)[C@H](Cc1c[nH]cn1)NC(=O)[C@H](Cc1ccccc1)NC(=O)OC(C)(C)C | – | – | – | 55 nM | –
13 | CC(C)(C)OC(=O)N[C@@H](Cc1ccccc1)C(=O)N[C@@H](Cc1c[nH]cn1)C(=O)N[C@H](CC1CCCCC1)[C@H](O)[C@H](CO)CN=[N+]=[N-] | – | – | – | 10 nM | –
14 | COc1ccc(C[C@H](NC(=O)N2CCOCC2)C(=O)N[C@@H](Cc2c[nH]cn2)C(=O)N[C@H](CC2CCCCC2)[C@H](O)[C@H](O)CN=[N+]=[N-])cc1 | 20 nM | 4 nM | 1000 µg/mL (≈ 1490 µM) | – | Plasma level [6]: 230 ng/mL; Permeability [5]: 4.25 cm (10e3*hr)-1; Plasma level [7]: 15 ng/mL
15 | COc1ccc(C[C@H](NC(=O)C(C)C)C(=O)N[C@@H](Cc2cnc[nH]2)C(=O)N[C@H](CC2CCCCC2)[C@H](O)[C@H](O)CN=[N+]=[N-])cc1 | 10 nM | 2 nM | 29 µg/mL (≈ 46.3 µM) | – | Permeability [5]: 0.79 cm (10e3*hr)-1
16 | CC(C)(C)OC(=O)N[C@@H](Cc1ccccc1)C(=O)N[C@@H](Cc1cnc[nH]1)C(=O)N[C@H](CC1CCCCC1)[C@H](O)CN=[N+]=[N-] | – | – | – | 7.5 nM | –
